Experimental data published in PubChem BioAssay.
Unmarked numbers belong to inactive results.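 The calls were made as follows: active = viability at or below 30% in both replicate assays; inconclusive = viability at or below 30% in just one of the two assays; inactive = the rest.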

Test: HUVEC growth inhibition – cell-based, human, primary screen (AID 575);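 also: 100% = median of untreated cell wells with 0.1% DMSO on each plate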
Details: HUVEC proliferation, CellTiter-Glo luminescence, 72 h; at 10 µM; hits give low values
In short: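 Test system – primary HUVEC, no more than 12 passages · Dosing – one dose, 10 µM final, 0.1% DMSO · Times – 72 h treatment at 37 °C · Measured by – ATP-based CellTiter-Glo luminescent read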

Structure (SMILES) | viability [%]
Cc1nccn1CCCN1C(=O)OC2(CCCCC2)C1(C)O (stereo not given) | 88.1
CCOC(=O)/C=C1\SCC(=O)N1Cc1nnc(-c2ccccc2Br)o1 | 97.5
Cc1ccc(S(=O)(=O)N2CCN(C(=O)c3cc(=O)[nH]c4ccccc34)CC2)c(C)c1 | 82.8
OC(CCCN1CCC(O)(c2ccc(Cl)cc2)CC1)c1ccc(F)cc1 (stereo not given) | 73.1
CCCC(=O)n1nc(-c2ccc(OC)cc2)nc1N | 93.6
Cc1ccc(-c2nn(-c3ccccc3)cc2/C=C(\C#N)c2cccc(C#N)c2)o1 | 92
Fc1cccc(NCc2cn3ccccc3n2)c1 | 105
CCCc1nc(NCc2ccncc2)c2nnn(Cc3ccccc3F)c2n1 | 107
O=C1OCCC1Sc1ncnc2sccc12 (stereo not given) | 107
CCOC(=O)C1=C[C@]2(CC)CCCN3CCc4c(n1c1ccccc41)[C@@H]32 | 49.9
C=CCNC(=O)c1ccc(Cl)cc1Cl | 92.8
CCCC(=O)Nc1cc(-c2nnc(OC)c3ccccc23)ccc1N1CCOCC1 | 84.6
COC(=O)C1C2C=CC3(CN(CC4CCCO4)C(=O)C13)O2 (stereo not given) | 114
Cc1cc(C(C)(C)C)cc(C)c1CC1=NCCN1 | 86.3
CCCn1c(=O)c2[nH]c(C3CCCC3)nc2n(CCC)c1=O | 77.3
c1ccc(OCc2nc(-c3ccccc3)no2)cc1 | 92.5
C=CCn1c(SCC(=O)NCC2CCCO2)nc2scc(-c3ccco3)c2c1=O (stereo not given) | 88.2
COC(=O)Cc1c(C)nc2nc[nH]n2c1=O | 93
CCOCCCn1c(=NC(C)=O)c(C(=O)OCC)cc2c(=O)n3ccccc3nc21 | 108
Cc1ccc(N2CCN(c3ccc(C)cc3)C(CC(=O)O)C2=O)cc1 (stereo not given) | 98.2

Structure (SMILES) | viability [%]
C[C@@H]1C[C@H]2[C@@H]3C[C@H](F)C4=CC(=O)C=C[C@]4(C)[C@@]3(F)[C@@H](O)C[C@]2(C)[C@@]1(O)C(=O)COC(=O)C(C)(C)C | 76.9
CC(C)N(C(=O)N1CCC(c2nc(-c3ccncc3)no2)CC1)C(C)C | 105
CCOc1cc2[nH]c(=O)n(CCCCC(=O)NCc3ccco3)c(=O)c2cc1OCC | 90.7
Cc1ccc(C2C(C(=O)c3sc(C)nc3C)=C(O)C(=O)N2CCN(C)C)o1 (stereo not given) | 114
COc1cc(C(=O)N2CCCC(c3nc(-c4cccs4)no3)C2)cc(OC)c1OC (stereo not given) | 94.2
CC1Oc2ccccc2N(CC(=O)NCc2cccs2)C1=O (stereo not given) | 98.8
Cn1c(=O)c2c(nc(CN3CCCCC3)n2CCCc2ccccc2)n(C)c1=O | 103
O=C(O)CC1Sc2nc3ccccc3n2C1=O (stereo not given) | 111
CCN(CC)S(=O)(=O)c1ccc(F)c(C(=O)NCCC(C)C)c1 | 95
CCOC(=O)n1c(=O)oc2cc(S(=O)(=O)N3CCCCC3)ccc21 | 112
COC(=O)CCN(C(=O)c1ccc2c(c1)OCO2)c1ccccn1 | 93.6
CC(C)NC(=O)c1ccccc1NC(=O)CCS(=O)(=O)Cc1ccccc1 | 107
COc1cc(C2Oc3cc(C4Oc5cc(O)cc(O)c5C(=O)C4O)ccc3OC2CO)ccc1O (stereo not given) | 85.7
CCOc1ccccc1N1CC(O)=C(c2nc3ccccc3s2)C1=N | 49.4
CCOC(=O)N1CCC(NC(=O)Cc2ccc(-n3c(=O)[nH]c4ccccc4c3=O)cc2)CC1 | 97.6
O=C(CSc1nc(-c2ccco2)cc(C(F)(F)F)n1)N1CCCc2ccccc21 | 72.5
Cc1cccc(NC(=O)C2CCCN(C(=O)Nc3ccccc3)C2)c1C (stereo not given) | 102
COc1ccc(C(=O)CSc2nnc(-c3ccc(C)cc3)o2)cc1 | 110
O=C(NCc1nc2ccccc2[nH]1)c1ccc(Cl)c(S(=O)(=O)N2CCCC2)c1 | 79.2
Cc1nc2scc(-c3ccco3)c2c(=O)n1/N=C/N(C)C | 76.1
